Measurements from ChEMBL document CHEMBL1159121, “Synthesis, in vitro structure-activity relationship, and in vivo studies of 2-arylthiazolidine-4-carboxylic acid amides as anticancer agents” (Bioorg Med Chem, 2010).
pIC50: −log10 of the molar value.

Key:
[1] = test system: HOP-62; test: Growth inhibition of human HOP62 cells; assay type: functional
[2] = test system: NCI-H23; test: Growth inhibition of human NCI-H23 cells; assay type: functional
[3] = test system: NCI-H322M; test: Growth inhibition of human NCI-H322M cells; assay type: functional
[4] = test system: NCI-H460; test: Growth inhibition of human NCI-H460 cells; assay type: functional
[5] = test system: NCI-H522; test: Growth inhibition of human NCI-H522 cells; assay type: functional
[6] = test system: COLO 205; test: Growth inhibition of human COLO205 cells; assay type: functional
[7] = test system: HCC 2998; test: Growth inhibition of human HCC2998 cells; assay type: functional
[8] = test system: HCT-116; test: Growth inhibition of human HCT116 cells; assay type: functional
[9] = test system: HCT-15; test: Growth inhibition of human HCT15 cells; assay type: functional
[10] = test system: SW-620; test: Growth inhibition of human SW620 cells; assay type: functional
[11] = test system: SF-268; test: Growth inhibition of human SF268 cells; assay type: functional
[12] = test system: SF-295; test: Growth inhibition of human SF295 cells; assay type: functional
[13] = test system: SF-539; test: Growth inhibition of human SF539 cells; assay type: functional
[14] = test system: SNB-19; test: Growth inhibition of human SNB19 cells; assay type: functional
[15] = test system: SNB-75; test: Growth inhibition of human SNB75 cells; assay type: functional
[16] = test system: LOX IMVI; test: Growth inhibition of human LOXIMVI cells; assay type: functional
[17] = test system: M14; test: Growth inhibition of human M14 cells; assay type: functional
[18] = test system: SK-MEL-28; test: Growth inhibition of human SK-MEL-28 cells; assay type: functional
[19] = test system: SK-MEL-5; test: Growth inhibition of human SK-MEL-5 cells; assay type: functional
[20] = test system: UACC-257; test: Growth inhibition of human UACC257 cells; assay type: functional
[21] = test system: UACC-62; test: Growth inhibition of human UACC62 cells; assay type: functional
[22] = test system: IGROV-1; test: Growth inhibition of human IGROV1 cells; assay type: functional
[23] = test system: OVCAR-4; test: Growth inhibition of human OVCAR4 cells; assay type: functional
[24] = test system: OVCAR-5; test: Growth inhibition of human OVCAR5 cells; assay type: functional
[25] = test system: OVCAR-8; test: Growth inhibition of human OVCAR8 cells; assay type: functional
[26] = test system: 786-0; test: Growth inhibition of human 786-0 cells; assay type: functional
[27] = test system: ACHN; test: Growth inhibition of human ACHN cells; assay type: functional
[28] = test system: RXF 393; test: Growth inhibition of human RXF393 cells; assay type: functional
[29] = test system: SN12C; test: Growth inhibition of human SN12C cells; assay type: functional
[30] = test system: TK-10; test: Growth inhibition of human TK10 cells; assay type: functional
[31] = test system: DU-145; test: Growth inhibition of human DU145 cells; assay type: functional
[32] = test system: NCI/ADR-RES; test: Growth inhibition of human NCI/ADR-RES cells; assay type: functional
[33] = test system: MDA-MB-231; test: Growth inhibition of human MDA-MB-231 cells; assay type: functional
[34] = test system: MDA-MB-435; test: Growth inhibition of human MDA-MB-435 cells; assay type: functional
[35] = Antiproliferative activity against human WM164 cells after 48 hrs by SRB assay; assay type: functional, cell-based; settings: WM164, 48 h
Outline: (§1)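 Melanoma lines and control fibroblasts grown at 37 °C, 5% CO2, then exposed to a wide concentration range for 48 h in round-bottom 96-well plates. Fixed with 10% TCA, stained with SRB, protein read at 560 nm. IC50 (50% growth inhibition versus untreated) obtained by nonlinear regression.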

[36] = Cytotoxicity against human fibroblasts after 48 hrs by SRB assay; assay type: cell-based; settings: Fibroblast; outline: as §1
[37] = test system: RH7777; test: Cytotoxicity against rat RH7777 cells after 96 hrs by SRB assay; assay type: cell-based; settings: RH7777, 96 h
Outline: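 Prostate lines in RPMI1640/10% FBS; RH7777 in DMEM/10% FBS. Cells TCA-fixed, stained with 0.4% SRB, absorbance read at 540 nm. IC50 from nonlinear regression of % survival against concentration.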

[38] = test system: CCRF-CEM; test: Growth inhibition of human CCRF-CEM cells; assay type: functional
[39] = test system: MOLT-4; test: Growth inhibition of human MOLT4 cells; assay type: functional
[40] = Growth inhibition of human […] cells; assay type: functional
[41] = test system: EKVX; test: Growth inhibition of human EKVX cells; assay type: functional
[42] = read-out: LC50 (the source's name)

## CCCCCCCCCCCCCCCCCCNC(=O)[C@@H]1CSC(c2ccccc2)N1 (mixture of isomers)
[1]
  GI50: 1.77 µM
  TGI: 3.15 µM
[1]; [42]
  CC50: 5.61 µM
[2]
  GI50: 1.84 µM
  TGI: 3.36 µM
[2]; [42]
  CC50: 6.17 µM
[3]
  GI50: 2.28 µM
  TGI: 5.15 µM
[3]; [42]
  CC50: 15.4 µM
[4]
  GI50: 1.41 µM
  TGI: 2.98 µM
[4]; [42]
  CC50: 6.31 µM
[5]
  GI50: 3.52 µM
  TGI: 12.3 µM
[5]; [42]
  CC50: > 100 µM
[6]
  GI50: 2.32 µM
  TGI: 4.98 µM
[6]; [42]
  CC50: 12.7 µM
[7]
  GI50: 0.54 µM
  TGI: 1.8 µM
[7]; [42]
  CC50: 4.24 µM
[8]
  GI50: 1.31 µM
  TGI: 2.58 µM
[8]; [42]
  CC50: 5.08 µM
[9]
  GI50: 10.9 µM
  TGI: 22.7 µM
[9]; [42]
  CC50: 47.7 µM
[10]
  GI50: 1.18 µM
  TGI: 2.4 µM
[10]; [42]
  CC50: 4.9 µM
[11]
  GI50: 1.2 µM
  TGI: 2.57 µM
[11]; [42]
  CC50: 5.53 µM
[12]
  GI50: 4.37 µM
  TGI: 15.9 µM
[12]; [42]
  CC50: 74.7 µM
[13]
  GI50: 1.72 µM
  TGI: 3.09 µM
[13]; [42]
  CC50: 5.56 µM
[14]
  GI50: 2.03 µM
  TGI: 3.66 µM
[14]; [42]
  CC50: 6.6 µM
[15]
  GI50: 2.64 µM
  TGI: 4.15 µM
[15]; [42]
  CC50: 6.54 µM
[16]
  GI50: 1.23 µM
  TGI: 2.59 µM
[16]; [42]
  CC50: 5.48 µM
[17]
  GI50: 1.44 µM
  TGI: 2.75 µM
[17]; [42]
  CC50: 5.24 µM
[18]
  GI50: 1.49 µM
  TGI: 2.81 µM
[18]; [42]
  CC50: 5.3 µM
[19]
  GI50: 1.92 µM
  TGI: 3.63 µM
[19]; [42]
  CC50: 6.87 µM
[20]
  GI50: 2.13 µM
  TGI: 4.23 µM
[20]; [42]
  CC50: 8.4 µM
[21]
  GI50: 2.14 µM
  TGI: 3.78 µM
[21]; [42]
  CC50: 6.68 µM
[22]
  GI50: 2.3 µM
  TGI: 5.47 µM
[22]; [42]
  CC50: 18.9 µM
[23]
  GI50: 2.61 µM
  TGI: 5.41 µM
[23]; [42]
  CC50: 17.5 µM
[24]
  GI50: 1.91 µM
  TGI: 3.32 µM
[24]; [42]
  CC50: 5.76 µM
[25]
  GI50: 2.24 µM
  TGI: 6.14 µM
[25]; [42]
  CC50: > 100 µM
[26]
  GI50: 1.78 µM
  TGI: 3.17 µM
[26]; [42]
  CC50: 5.63 µM
[27]
  GI50: 2.12 µM
  TGI: 4.9 µM
[27]; [42]
  CC50: 13.5 µM
[28]
  GI50: 1.55 µM
  TGI: 3.01 µM
[28]; [42]
  CC50: 5.85 µM
[29]
  GI50: 1.94 µM
  TGI: 3.35 µM
[29]; [42]
  CC50: 5.79 µM
[30]
  GI50: 7.46 µM
  TGI: 29.2 µM
[30]; [42]
  CC50: > 100 µM
[31]
  GI50: 3.78 µM
  TGI: 15.7 µM
[31]; [42]
  CC50: 39.6 µM
[32]
  GI50: 2.02 µM
  TGI: 3.85 µM
[32]; [42]
  CC50: 7.37 µM
[33]
  GI50: 1.61 µM
  TGI: 3.12 µM
[33]; [42]
  CC50: 6.05 µM
[34]
  GI50: 2.01 µM
  TGI: 4.12 µM
[34]; [42]
  CC50: 8.45 µM
[35]
  pIC50: 5.36
[36]
  pIC50: 4.53
[37]
  pIC50: < 4.70
[38]
  GI50: 0.56 µM
  TGI: 2.1 µM
[38]; [42]
  CC50: 6.5 µM
[39]
  GI50: 0.86 µM
  TGI: 2.43 µM
[39]; [42]
  CC50: 6.51 µM
[40]
  GI50: 2.12 µM
  TGI: 4.63 µM
[40]; [42]
  CC50: 11.7 µM
[41]
  GI50: 2.12 µM
  TGI: 4.72 µM
[41]; [42]
  CC50: 12.3 µM
